Compounds with a hit are over-represented: about 6.8% of the library has one in this group of screens.
core dimer inh – blocks dimerization of HCV core protein | 0.33% of 300,000 active | TR-FRET GST/Flag-core106 dimerization, 1536-well | inhibition, % at 5 µM;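 active means inhibition above the mean of all tested compounds plus 3 SD, set per screening campaign, cut at about 45% in these data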
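Assay system: tagged HCV core106 pair (GST and Flag); medium: KF-containing HEPES buffer, pH 7.45, DTT, CHAPS, BSA; also added: Eu donor and XL665 acceptor anti-tag antibodies; dosing: 5 µM single dose; timing: compound-protein-antibody incubation 4 h at 22.5 °C; signal: TR-FRET 671 and 617 nm emission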
HSF1 activator – increases HSF-1 driven luciferase reporter signal; activation, % at 9 µM; 1.7% of 300,000 active; NIH3T3-HGL HSF-1 luciferase reporter, MG132, 8 h; 100% = twice DMSO control signal;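 active means mean replicate activation of at least 50% with a set share of replicates each reaching 50%; inconclusive means only one of those two conditions met; inactive means mean below 50% and too few replicates reaching it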;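 further: 0% = median of the neutral control wells and 100% = twice that signal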
HSF1 inh – HSF1 inhibition; NIH3T3-HGL HSE-luciferase, MG132-induced, luminescence 8 h; stronger effect = lower value; activity change, negative = inhibition, % at 7.5 µM (by protocol); 0.77% of 300,000 active;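 active means more than half of replicate wells show activity change below -50%, luminescence cut by over half; inconclusive means some wells, but at most half, below -50%; inactive means no replicate well below -50%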;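 further: luciferase reports HSF-1 transcriptional activity via heat shock element; 0% = median of DMSO wells and -100% = zero luminescence signal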
AI-2 QS modul – modulators of Vibrio harveyi AI-2 quorum sensing system. Vibrio harveyi JMH597 AI-2 luminescence/OD600 ratio, 9 h; stronger effect = lower value; strain lacks LuxN and CqsS sensors; 0 = neutral-control median. activity change, % at 7.5 µM. 0.4% of 300,000 active; in the data active means activity change below about -75%, passing the limit was not always enough; inconclusive means no clear call, values can overlap the other calls;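 further: luminescence divided by OD600 gain over 9 h not by final OD600 alone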
PHOSPHO1 block – inhibitors of human PHOSPHO1 phosphatase; Q8TCT1; recombinant PHOSPHO1, absorbance phosphatase assay; inhibition, % at 13.3 µM; 1.1% of 290,000 active; in the data active means inhibition above about 60%
Target sequence (Q8TCT1 whole entry, looked up): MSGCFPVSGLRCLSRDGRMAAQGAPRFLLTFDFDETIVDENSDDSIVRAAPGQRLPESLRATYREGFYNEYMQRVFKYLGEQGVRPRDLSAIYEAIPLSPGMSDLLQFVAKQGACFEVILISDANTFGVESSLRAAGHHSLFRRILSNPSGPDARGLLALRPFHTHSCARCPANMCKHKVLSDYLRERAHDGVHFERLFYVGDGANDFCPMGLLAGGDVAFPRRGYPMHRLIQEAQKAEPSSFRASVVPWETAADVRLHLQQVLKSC
ALR H2O2 inh – human ALR oxidase inhibition via reduced H2O2; P55789; purified ALR, DTT oxidation, H2O2 HRP-luminol luminescence; inhibition, % (test concentration not listed); 3.8% of 290,000 active;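 active means mean replicate inhibition above about 79%, with every replicate also reaching it, limit read from the data; inconclusive means only one of the two criteria met; inactive means mean below limit and not every replicate reaching it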
Target sequence (P55789 whole entry, looked up): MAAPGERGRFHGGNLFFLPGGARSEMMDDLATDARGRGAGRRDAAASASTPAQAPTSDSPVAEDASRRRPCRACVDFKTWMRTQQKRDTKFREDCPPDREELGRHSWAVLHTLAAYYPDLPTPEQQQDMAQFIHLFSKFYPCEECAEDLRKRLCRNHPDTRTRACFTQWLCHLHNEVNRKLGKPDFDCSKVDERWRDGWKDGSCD
* = called active by the depositor.

For Cc1ccccc1NS(=O)(=O)c1cccc(C(=O)Nc2cccc(C(=O)O)c2)c1 the results were core dimer inh 11, HSF1 activator -18, HSF1 inh -3, AI-2 QS modul 2, PHOSPHO1 block 29 and ALR H2O2 inh 3.
COc1ccccc1OCCC(=O)N1CCN(c2ccccc2OC)CC1 was read as core dimer inh -1, HSF1 activator -14, HSF1 inh 3, AI-2 QS modul -13, PHOSPHO1 block 53 and ALR H2O2 inh 82*.
O=C(COc1ccc(Cl)cc1Cl)NNC(=S)NCc1ccco1 was read as core dimer inh 13, AI-2 QS modul 18, PHOSPHO1 block -7 and ALR H2O2 inh 83*.
Screening Cc1cccn2cc(-c3cccc(NC(=O)c4cccs4)c3)nc12 returned core dimer inh 1, HSF1 activator 20, HSF1 inh 7, AI-2 QS modul 17, PHOSPHO1 block 15 and ALR H2O2 inh 20.
For Cc1ccc(O)c(-c2cc(C(=O)NCc3ccncc3)[nH]n2)c1 the results were core dimer inh -2, HSF1 activator 49, HSF1 inh 22, AI-2 QS modul -41, PHOSPHO1 block -22 and ALR H2O2 inh 90*.
`Cc1cc(C)cc(NC(=O)CCn2c(=O)c3cccn3c3ccccc32)c1` gave core dimer inh 17, HSF1 activator -8, HSF1 inh 6, AI-2 QS modul 17, PHOSPHO1 block 38 and ALR H2O2 inh -4.
O=C(O)C1CCCCC1C(=O)Nc1ccccc1Nc1ccccc1 (stereo not given) was read as core dimer inh -1, HSF1 activator -4, HSF1 inh -2, AI-2 QS modul 37, PHOSPHO1 block 22 and ALR H2O2 inh 99*.
`CCCc1cc(=O)n2[nH]cnc2n1` gave core dimer inh -5, HSF1 activator -16, HSF1 inh 3, AI-2 QS modul 1, PHOSPHO1 block 61* and ALR H2O2 inh -7.
N=c1c2c(-c3ccccc3)c(-c3ccccc3)n(Cc3ccco3)c2ncn1CCCN1CCOCC1 was read as core dimer inh -5, HSF1 activator 102*, HSF1 inh 49, AI-2 QS modul 9 and PHOSPHO1 block 25.
COC(=O)N[C@@H]1C[C@H]2[C@@H]3CC[C@H]4C[C@@H](OC)CC[C@]4(C)[C@H]3CC[C@@]12C was read as ALR H2O2 inh -4.
Screening CC(=O)Nc1ccc(/C=N/NC(=O)CCN2CCN(c3ccccc3)CC2)cc1 returned core dimer inh 3, HSF1 activator 16, HSF1 inh -4, AI-2 QS modul -4, PHOSPHO1 block 12 and ALR H2O2 inh 5.
`C=C1Cn2c(nnc2-c2ccc(Cl)cc2)S1` gave core dimer inh -4, HSF1 activator -1, HSF1 inh 2, AI-2 QS modul 32, PHOSPHO1 block 70* and ALR H2O2 inh -2.
Screening CC(=O)N(c1ccccc1)c1nnc(-c2cnc(C)cn2)s1 returned core dimer inh -2, HSF1 activator 54*, HSF1 inh 18, AI-2 QS modul 12, PHOSPHO1 block 20 and ALR H2O2 inh -15.
`Cc1ccc(C2C(C(=O)c3cc4ccccc4o3)=C(O)C(=O)N2c2cc(C)on2)cc1` (stereo not given) gave core dimer inh 0, HSF1 activator 14, HSF1 inh 20, AI-2 QS modul 28, PHOSPHO1 block 28 and ALR H2O2 inh 98*.
CCn1c(C)cc(/C=C2/SC(=S)N(CC(=O)O)C2=O)c1C was read as core dimer inh -11, HSF1 activator -37, HSF1 inh inconclusive, AI-2 QS modul 10, PHOSPHO1 block -26 and ALR H2O2 inh 99*.
`Cc1ccc(CN2CCN(Cc3ccco3)CC2)cc1` gave core dimer inh 11, HSF1 activator -7, HSF1 inh 3, AI-2 QS modul -1, PHOSPHO1 block -18 and ALR H2O2 inh 2.
Screening Cc1ccc(NC2CCCN(C(=O)c3ccc(F)cc3)C2)cc1C (stereo not given) returned core dimer inh 4, HSF1 activator 4, HSF1 inh 3, AI-2 QS modul 52, PHOSPHO1 block 36 and ALR H2O2 inh 90*.
O=C1CN(/N=C/c2ccc([N+](=O)[O-])o2)C(=O)N1 was read as core dimer inh -3, HSF1 activator -6, HSF1 inh 0, AI-2 QS modul -89*, PHOSPHO1 block 4 and ALR H2O2 inh -22.
Screening COc1ccc(N2CCN(CCCn3c(=S)[nH]c4ccccc4c3=O)CC2)cc1 returned core dimer inh -1, HSF1 activator 4, HSF1 inh -5, AI-2 QS modul 23, PHOSPHO1 block 14 and ALR H2O2 inh 95*.
For CCCCCCCN(C(=O)CCl)c1ccccc1C the results were core dimer inh 1, HSF1 activator 94*, HSF1 inh 34, AI-2 QS modul 14, PHOSPHO1 block -1 and ALR H2O2 inh 2.
`CS(=O)(=O)c1nc(-c2ccc(F)cc2)cc(C(F)(F)F)n1` gave HSF1 activator -92, HSF1 inh -93*, AI-2 QS modul inconclusive and PHOSPHO1 block 48.
`O=C(c1ccccc1)c1cccc[n+]1[O-]` gave core dimer inh 7, HSF1 activator 4, HSF1 inh 0, AI-2 QS modul 2 and PHOSPHO1 block 3.
Screening CCc1ccccc1NC(=O)CC(c1ccc(OC)cc1)n1cccc1 (stereo not given) returned core dimer inh 12, HSF1 activator 81*, HSF1 inh 30, AI-2 QS modul 14, PHOSPHO1 block -9 and ALR H2O2 inh -5.
Screening CCOP(=O)(OCC)C(NC(=O)Nc1ccc(C)cc1)C(N)=O (stereo not given) returned core dimer inh -1, HSF1 activator -2, HSF1 inh 0, AI-2 QS modul 10, PHOSPHO1 block 12 and ALR H2O2 inh -3.
O=C(CSc1nc2ncccc2[nH]1)Nc1ccccc1-c1ccccc1 was read as core dimer inh -4, HSF1 activator 26, HSF1 inh 7, AI-2 QS modul 33, PHOSPHO1 block 8 and ALR H2O2 inh -10.
`Cc1ccc(NC2CCCN(C(=O)c3ccc(-n4ccnc4)cc3)C2)cc1C` (stereo not given) gave core dimer inh -17, HSF1 activator 1, HSF1 inh -3, AI-2 QS modul 9, PHOSPHO1 block 9 and ALR H2O2 inh 62.
Screening Cc1ccc2[nH]c(C(=O)N/N=C/c3ccccc3C(=O)O)c(-c3ccccc3)c2c1 returned core dimer inh 1, HSF1 activator 21, HSF1 inh 8, AI-2 QS modul 23 and PHOSPHO1 block 33.
For N#CC(C#N)=C1C=C2C=C(N3CCCCC3)CCC2CC1 (stereo not given) the results were core dimer inh -21, PHOSPHO1 block 7 and ALR H2O2 inh 99*.
